The source made the active and inactive calls. No cut-off for these calls is given here.
Assays:
PRMT5/MEP50 complex [1] = biological target: T1, PRMT5/MEP50 complex (Homo sapiens, UniProt O14744); test: Inhibition of recombinant human N-terminal FLAG-tagged PRMT5 (2 to end residues) /human N-terminal His-tagged MEP50 (2 to end residues) expressed in HEK293F cells using histone H4 as substrate preincubated for 15 mins followed by substrate/S-adenosyl methionine addition measured after 60 mins by alpha LISA assay; parameters: species or system HEK293
PRMT5/MEP50 complex [2] = biological target: T1, PRMT5/MEP50 complex; test: Inhibition of recombinant human N-terminal FLAG-tagged PRMT5 (2 to end residues)/human N-terminal His-tagged MEP50 (2 to end residues) expressed in HEK293F cells using histone H4 as substrate in presence of [3H]-SAM after 60 mins by chemiluminescent assay; format: cell-based, HEK293; details: in the assay text read “radioactive methylation assay” for “chemiluminescent assay”
Summary of the method: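 PRMT5/MEP50 complex in modified Tris buffer with 3-fold diluted compound (1% DMSO final) preincubated 15 min at RT. Substrate added and reaction started with [3H]-SAM; 60 min at RT, stopped with cold SAM. Transferred to Flashplate, washed, counted on MicroBeta.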

[3] = biological target: T2, PRMT5/MEP50 complex (Homo sapiens) (UniProt O14744+Q9BQA1); test: (§1) Competitive inhibition of recombinant human N-terminal FLAG-tagged PRMT5 (2 to end residues) /human N-terminal His-tagged MEP50 (2 to end residues) expressed in HEK293F cells using peptide substrate preincubated for 15 mins followed by substrate/[3H]-SAM addition measured after 60 mins under varying concentration of peptide; format: cell-based
Summary of the method: (§2)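 Mechanism study in modified Tris buffer. PRMT5/MEP50 preincubated 15 min at RT with serially diluted compound (1% DMSO final), then peptide added and reaction started with [3H]-SAM. For the SAM study, [3H]-SAM was set at 7 concentrations with fixed peptide. For the peptide study, peptide was set at 7 concentrations with fixed SAM. Run 60 min at RT, stopped with cold SAM, Flashplate capture, MicroBeta counting.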

[4] = biological target: T2, PRMT5/MEP50 complex (Homo sapiens); test: as §1, with “Uncompetitive inhibition” for “Competitive inhibition”, “of SAM” for “of peptide”; format: cell-based; summary of the method: as §2
HUVEC = test: Cytotoxicity against human HUVEC assessed as cell growth inhibition after 8 days by Cell Titer-Glo assay; format: cell-based; details: 192 h
Summary of the method: (§3)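 Normal cells (HUVEC from ATCC; RCTEC) grown in RPMI1640 with 10% FBS and 1% penicillin/streptomycin, 5% CO2, 37 °C. Seeded at 0.5–1 × 10^5 cells/well; compound (0–100 μM) added after 6 h. Cells counted and replated with fresh medium and compound every 4 days over 8 days. Viability by CellTiter-Glo luminescence; concentration–response curves fitted at each time point.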

MV4-11 [5] = test: Cytotoxicity against human MV411 cells assessed as cell growth inhibition after 12 days by Cell Titer-Glo assay; details: MV4-11, 288 h
JeKo-1 = test: Cytotoxicity against human JeKo1 cells assessed as cell growth inhibition after 12 days by Cell Titer-Glo assay; format: functional, cell-based; details: JeKo-1, 288 h
Summary of the method: (§4)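 Cancer lines grown in RPMI1640 with 10% FBS and 1% penicillin/streptomycin, 5% CO2, 37 °C. Seeded at 0.5–1 × 10^5 cells/well; compound (0–100 μM) added after 6 h. Counted and replated at equal numbers with fresh medium and compound every 4 days, up to 12 days. Viable cells by CellTiter-Glo luminescence; concentration–response curves fitted at each time point.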

Z-138 = test: Cytotoxicity against human Z138 cells assessed as cell growth inhibition after 12 days by Cell Titer-Glo assay; format: functional, cell-based; details: Z-138, 288 h; summary of the method: as §4
[6] = Cytotoxicity against human RCTEC assessed as cell growth inhibition after 8 days by Cell Titer-Glo assay; format: cell-based; details: 192 h; summary of the method: as §3
MV4-11 [7] = test: Cytotoxicity against human MV411 cells assessed as cell growth inhibition after 4 days by Cell Titer-Glo assay; format: functional, cell-based; details: MV4-11, 96 h; summary of the method: as §4
MV4-11 [8] = test: Cytotoxicity against human MV411 cells assessed as cell growth inhibition after 8 days by Cell Titer-Glo assay; format: functional, cell-based; details: MV4-11, 192 h; summary of the method: as §4
[9] = biological target: Protein arginine N-methyltransferase 5 (Homo sapiens) (UniProt O14744); test: Inhibition of PRMT5 in human MV411 cells assessed as downregulation of SmD3 after 6 days by Western blot analysis; format: cell-based
Summary of the method: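 MV4-11 cells treated with compound over a 0–20 μM titration for 6 days. Whole-cell lysates run on 4–12% SDS-PAGE, transferred to nitrocellulose, blocked in 5% milk. Probed overnight at 4 °C with anti-symmetric dimethylarginine (SDMA) and GAPDH antibodies, then HRP secondary. SmD3-colocalizing band assessed.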

[10] = biological target: T2, PRMT5/MEP50 complex (Homo sapiens); test: as §1, with “of SAM” for “of peptide”; format: cell-based; summary of the method: as §2
[11] = biological target: T2, PRMT5/MEP50 complex (Homo sapiens); test: as §1, with “Non-competitive” for “Competitive”; format: cell-based; summary of the method: as §2
KOPN-8 = test: Cytotoxicity against human KOPN8 cells assessed as cell growth inhibition after 12 days by Cell Titer-Glo assay; details: KOPN-8, 288 h

T1 sequence (O14744 whole entry): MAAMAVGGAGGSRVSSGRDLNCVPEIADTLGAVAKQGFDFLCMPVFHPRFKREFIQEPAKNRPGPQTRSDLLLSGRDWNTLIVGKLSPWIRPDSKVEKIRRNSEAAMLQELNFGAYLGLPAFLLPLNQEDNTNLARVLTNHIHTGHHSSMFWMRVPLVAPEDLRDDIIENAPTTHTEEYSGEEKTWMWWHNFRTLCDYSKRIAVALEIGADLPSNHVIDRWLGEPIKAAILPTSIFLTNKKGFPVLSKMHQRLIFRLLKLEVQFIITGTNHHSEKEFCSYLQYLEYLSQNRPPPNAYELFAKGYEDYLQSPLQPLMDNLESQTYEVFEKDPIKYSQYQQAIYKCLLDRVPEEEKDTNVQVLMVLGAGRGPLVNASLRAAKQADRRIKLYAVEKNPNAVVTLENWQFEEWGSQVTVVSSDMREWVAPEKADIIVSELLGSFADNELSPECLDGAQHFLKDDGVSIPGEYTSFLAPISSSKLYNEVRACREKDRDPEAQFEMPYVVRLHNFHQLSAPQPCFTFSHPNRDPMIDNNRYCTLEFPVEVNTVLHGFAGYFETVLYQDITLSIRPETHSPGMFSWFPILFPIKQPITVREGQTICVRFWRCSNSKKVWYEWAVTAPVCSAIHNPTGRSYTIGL
T1 sequence (Q9BQA1 whole entry, further chain): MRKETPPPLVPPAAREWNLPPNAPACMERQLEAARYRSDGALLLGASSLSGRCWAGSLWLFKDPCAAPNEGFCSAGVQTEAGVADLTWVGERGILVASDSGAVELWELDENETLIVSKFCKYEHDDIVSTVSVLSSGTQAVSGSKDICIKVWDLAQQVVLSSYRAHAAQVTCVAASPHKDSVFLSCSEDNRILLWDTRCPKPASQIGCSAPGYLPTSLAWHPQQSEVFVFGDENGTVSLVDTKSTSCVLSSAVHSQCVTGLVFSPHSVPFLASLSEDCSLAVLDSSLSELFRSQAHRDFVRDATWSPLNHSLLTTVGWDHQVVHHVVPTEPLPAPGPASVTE
Protein arginine N-methyltransferase 5 (Homo sapiens), sequence (O14744 whole entry): as the sequence (O14744 whole entry) above

SMILES | IC50 (PRMT5/MEP50 complex [1]) [µM] | also measured
Cc1ccc(OCc2nnc3sc(-c4cccnc4)nn23)cc1 | 26 | IC50 (PRMT5/MEP50 complex [2]): > 200 µM
COc1ccc2[nH]c(SCC(=O)Nc3ccccc3C(=O)N(C)C)nc2c1 | > 200 | –
COC(=O)c1ccccc1NC(=O)CSc1nc2cc(N)ccc2[nH]1 | 40 | –
COc1ccc(C(=O)NC2C=NCS2)c(OC)c1 (stereo not drawn) | 27 | –
COC(=O)c1ccc(NC(=O)CSc2nc3cc(OC)ccc3[nH]2)cc1 | > 100 | –
COc1ccc2[nH]c(SCC(=O)Nc3ccccc3)nc2c1 | 33 | –
COC(=O)c1ccccc1NC(=O)CSc1nc2ccncc2[nH]1 | 87 | –
COC(=O)c1ccccc1NC(=O)CSc1nc2c(C)cccc2[nH]1 | > 100 | –
COc1ccc2[nH]c(SCC(=O)Nc3ccccc3C(=O)O)nc2c1 | > 100 | –
COC(=O)c1cccc(NC(=O)CSc2nc3cc(OC)ccc3[nH]2)c1 | 52 | –
O=C(NC[C@H](O)CN1CCc2ccccc2C1)c1cc(NC2COC2)ncn1 | – | inhibition [3]: Active; inhibition [4]: Active
COC(=O)c1ccccc1NC(=O)CSc1nc2c(OC)cccc2[nH]1 | > 100 | –
COc1ccc2[nH]c(SCC(=O)Nc3ccccc3N(C)C)nc2c1 | 25 | –
COC(=O)c1ccccc1NC(=O)CSc1nc2cc(O)ccc2[nH]1 | > 100 | –
O=C(/C=C/c1ccc(-c2ccccc2[N+](=O)[O-])o1)c1ccccc1 | 23 | IC50 (PRMT5/MEP50 complex [2]): 169 µM
CNC(=O)c1ccccc1NC(=O)CSc1nc2cc(OC)ccc2[nH]1 | > 200 | –
COC(=O)c1ccccc1NC(=O)CSc1nc2c(Cl)cccc2[nH]1 | > 100 | –
COC(=O)c1ccccc1NC(=O)CSc1nc2cc(OC)ccc2[nH]1 | – | Activity (HUVEC): Non-Toxic; EC50 (MV4-11 [5]): 6.53 µM; EC50 (JeKo-1): 15 to 70 µM; EC50 (Z-138): 15 to 70 µM; Activity [6]: Non-Toxic; EC50 (MV4-11 [7]): 80.7 µM; EC50 (MV4-11 [8]): 25.7 µM; inhibition [9]: Dose-dependent effect; inhibition [10]: Active; inhibition [11]: Active; EC50 (KOPN-8): 15 to 70 µM
Clc1ccc(CNCC2CCNCC2)cc1Cl | 27 | –
COc1ccc2[nH]c(SCC(=O)Nc3ccccc3Cl)nc2c1 | 47 | –
COc1ccc2[nH]c(SCC(=O)Nc3ccccc3C)nc2c1 | > 200 | –

Continued by falling IC50 (PRMT5/MEP50 complex [1]), values first:

IC50 (PRMT5/MEP50 complex [1]) [µM] | SMILES | also measured
19 | COc1ccc2[nH]c(SCC(=O)Nc3ccccc3OC)nc2c1 | –
18 | OCCNCc1c(OCc2ccccc2F)ccc2ccccc12 | IC50 (PRMT5/MEP50 complex [2]): 172 µM
8.4 | COC(=O)c1ccccc1NC(=O)CSc1nc2nc(OC)ccc2[nH]1 | –
8.1 | COC(=O)c1ccccc1NC(=O)CSc1nc2ccccc2[nH]1 | IC50 (PRMT5/MEP50 complex [2]): 24 µM
3.3 | COC(=O)c1ccccc1NC(=O)CSc1nc2cc(F)ccc2[nH]1 | –
2.9 | COc1ccc2[nH]c(SCC(=O)Nc3ccccc3C(C)=O)nc2c1 | –
2.8 | COC(=O)c1ccccc1NC(=O)CSc1nc2cc(OC(C)C)ccc2[nH]1 | –
2.4 | COC(=O)c1ccncc1NC(=O)CSc1nc2cc(OC)ccc2[nH]1 | –
1.9 | CCOC(=O)c1ccccc1NC(=O)CSc1nc2cc(OC)ccc2[nH]1 | –
1.6 | CNc1ccc2[nH]c(SCC(=O)Nc3ccccc3C(=O)OC)nc2c1 | –
1.4 | COC(=O)c1ccccc1NC(=O)CSc1nc2cc(C)ccc2[nH]1 | –
0.83 | COC(=O)c1ccccc1NC(=O)CSc1nc2cc([N+](=O)[O-])ccc2[nH]1 | –
0.53 | CCCOc1ccc2[nH]c(SCC(=O)Nc3ccccc3C(=O)OC)nc2c1 | –
0.5 | COC(=O)c1ccccc1NC(=O)CSc1nc2cc(Cl)ccc2[nH]1 | –
0.35 | CCOc1ccc2[nH]c(SCC(=O)Nc3ccccc3C(=O)OC)nc2c1 | –
0.34 | COC(=O)c1ccccc1NC(=O)CSc1nc2cc(Br)ccc2[nH]1 | –
0.33 | COC(=O)c1ccccc1NC(=O)CSc1nc2cc(N(C)C)ccc2[nH]1 | –
